Legend:
Hepatitis C virus [1] = experiment: Antiviral activity against Hepatitis C virus genotype 1a H77 infected in human 2209-23 cells after 72 hrs by luciferase reporter gene assay; assay type: functional, organism-based, Hepacivirus hominis; settings: genotype 1a H77, 2209-23, 72 h
Hepatocyte [2] = experiment: Intrinsic clearance in rat hepatocytes assessed per 10^6 cells; assay type: ADME, cell-based
In short: (§1)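 Suspended hepatocytes (about 1.0×10^6 cells/mL) in Williams' medium E with glutamine, antibiotics, insulin, dexamethasone and 10% FCS, 37 °C, 5% CO2, shaken at 900 rpm. Compound at 0.1–10.0 μM. Stopped with methanol plus internal standard at 2–180 min. Parent remaining by LC/MS/MS peak area ratio, in duplicate.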

Hepatocyte [3] = experiment: Intrinsic clearance in human hepatocytes assessed per 10^6 cells; assay type: ADME, cell-based; in short: as §1
Hepatitis C virus [4] = experiment: Antiviral activity against Hepatitis C virus genotype 1b Con1 infected in human 2209-23 cells after 72 hrs by luciferase reporter gene assay; assay type: functional, organism-based, Hepacivirus hominis; settings: isolate Con1, 2209-23, 72 h
In short: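 Stable GT-1b Con1 subgenomic replicon cell line expressing a renilla luciferase reporter, used as the readout of inhibition. EC50 from luciferase signal, n 2.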

[5] = Inhibition of N-terminal 6xHis-tagged Hepatitis C virus genotype 1b Con1 NS5B polymerase containing 21-amino acid deletion at C-terminus expressed in Escherichia coli using radiolabeled UTP as substrate after 2 hrs by scintillation counting analysis; parameters: species or system Hepatitis C virus (isolate Con1)
In short: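 GT-1b Con1 NS5B polymerase (NS5B570n-Con1) activity assay run with RNA template at 3 nM and enzyme at 3 nM. IC50 reported in nM.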

[6] = Thermodynamic solubility of the compound; assay type: physicochemical; settings: read-out: Therm_solubility
[7] = Volume of distribution at steady state in Wistar/Han rat at 2.6 mg/kg, iv; assay type: ADME, organism-based; parameters: dose 2.6 mg/kg, route intravenous; settings: in vivo, read-out: Vdss
In short: (§2)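 Single IV bolus by tail vein or jugular cannula in 2% dimethyl acetamide/20% PEG400/23.4% HPBCD, n = 3. EDTA blood taken at typically 0.08, 0.25, 0.5, 1, 2, 4, 6, 8 and 24 h. Plasma assayed by LC/MS/MS after acetonitrile protein precipitation; clearance, Vdss and t1/2 derived from the plasma data.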

Hepatitis C virus [8] = experiment: Antiviral activity against Hepatitis C virus genotype 1a clinical isolate RO-28 expressing NS5B assessed as inhibition of viral replication after 4 days by luciferase reporter gene assay; assay type: functional, organism-based, Hepacivirus hominis; settings: genotype 1a clinical isolate RO-28, 96 h
Hepatitis C virus [9] = experiment: Antiviral activity against Hepatitis C virus genotype 1b clinical isolate RO-8 expressing NS5B assessed as inhibition of viral replication after 4 days by luciferase reporter gene assay; assay type: functional, organism-based, Hepacivirus hominis; settings: genotype 1b clinical isolate RO-8, 96 h
Hepatitis C virus [10] = experiment: Antiviral activity against Hepatitis C virus genotype 1b clinical isolate RO-4 expressing NS5B assessed as inhibition of viral replication after 4 days by luciferase reporter gene assay; assay type: functional, organism-based, Hepacivirus hominis; settings: genotype 1b clinical isolate RO-4, 96 h
[11] = Clearance in Beagle dog at 0.86 mg/kg, iv; assay type: ADME, organism-based, Canis lupus familiaris; parameters: dose 0.86 mg/kg, route intravenous; settings: in vivo; in short: as §2
Hepatitis C virus [12] = experiment: Antiviral activity against Hepatitis C virus genotype 1b Con1 infected in human 2209-23 cells after 72 hrs by luciferase reporter gene assay in presence of 40% human serum; assay type: functional, organism-based, Hepacivirus hominis; settings: isolate Con1, 2209-23, 72 h
Hepatitis C virus [13] = experiment: Antiviral activity against Hepatitis C virus genotype 1b clinical isolate RO-10 expressing NS5B assessed as inhibition of viral replication after 4 days by luciferase reporter gene assay; assay type: functional, organism-based, Hepacivirus hominis; settings: genotype 1b clinical isolate RO-10, 96 h
[14] = Oral bioavailability in Beagle dog at 30 mg/kg of amorphus MBP compound; assay type: ADME, organism-based, Canis lupus familiaris; settings: in vivo
In short: (§3)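 Single oral dose by gavage in 2% Klucel LF in water (the amorphous MBP was made by solvent-controlled co-precipitation with Eudragit L100-55 from DMA into chilled pH 3.0 dilute HCl), n = 3. EDTA blood typically sampled at 0.25, 0.5, 1, 2, 4, 6, 8 and 24 h. Plasma levels by LC/MS/MS after acetonitrile protein precipitation.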

[15] = Volume of distribution at steady state in Beagle dog at 0.86 mg/kg, iv; assay type: ADME, organism-based, Canis lupus familiaris; parameters: dose 0.86 mg/kg, route intravenous; settings: in vivo, read-out: Vdss; in short: as §2
[16] = Drug uptake in Wistar/Han rat at 30 mg/kg, po of amorphus MBP compound measured at 8 hrs; assay type: ADME, organism-based; parameters: dose 30 mg/kg, route oral; settings: in vivo, read-out: Drug uptake; in short: as §3
[17] = Oral bioavailability in Wistar/Han rat at 30 mg/kg of amorphus MBP compound; assay type: ADME, organism-based; settings: in vivo; in short: as §3
[18] = AUC (0 to infinity) in Beagle dog at 30 mg/kg, po of amorphus MBP compound; assay type: ADME, organism-based, Canis lupus familiaris; parameters: time infinity, dose 30 mg/kg, route oral; settings: plasma; in short: as §3
Hepatitis C virus [19] = experiment: Antiviral activity against Hepatitis C virus genotype 1a H77 infected in human 2209-23 cells after 72 hrs by luciferase reporter gene assay in presence of 40% human serum; assay type: functional, organism-based, Hepacivirus hominis; settings: genotype 1a H77, 2209-23, 72 h
Hepatitis C virus [20] = experiment: Antiviral activity against Hepatitis C virus genotype 1a H77 expressing NS5B assessed as inhibition of viral replication after 4 days by luciferase reporter gene assay; assay type: functional, organism-based, Hepacivirus hominis; settings: genotype 1a H77, 96 h
[21] = Half life in Wistar/Han rat at 2.6 mg/kg, iv; assay type: ADME, organism-based; parameters: dose 2.6 mg/kg, route intravenous; settings: in vivo; in short: as §2
Hepatitis C virus [22] = experiment: Antiviral activity against Hepatitis C virus genotype 1b clinical isolate RO-1 expressing NS5B assessed as inhibition of viral replication after 4 days by luciferase reporter gene assay; assay type: functional, organism-based, Hepacivirus hominis; settings: genotype 1b clinical isolate RO-1, 96 h
Hepatitis C virus [23] = experiment: Antiviral activity against Hepatitis C virus genotype 1b clinical isolate RO-7 expressing NS5B assessed as inhibition of viral replication after 4 days by luciferase reporter gene assay; assay type: functional, organism-based, Hepacivirus hominis; settings: genotype 1b clinical isolate RO-7, 96 h
Hepatitis C virus [24] = experiment: Antiviral activity against Hepatitis C virus genotype 1b Con1 expressing NS5B assessed as inhibition of viral replication after 4 days by luciferase reporter gene assay; assay type: functional, organism-based, Hepacivirus hominis; settings: isolate Con1, 96 h
Hepatitis C virus [25] = experiment: Antiviral activity against Hepatitis C virus genotype 1a clinical isolate RO-33 expressing NS5B assessed as inhibition of viral replication after 4 days by luciferase reporter gene assay; assay type: functional, organism-based, Hepacivirus hominis; settings: genotype 1a clinical isolate RO-33, 96 h
[26] = Drug uptake in Beagle dog at 30 mg/kg, po of amorphus MBP compound measured at 8 hrs; assay type: ADME, organism-based, Canis lupus familiaris; parameters: dose 30 mg/kg, route oral; settings: in vivo, read-out: Drug uptake; in short: as §3
[27] = AUC (0 to infinity) in Wistar/Han rat at 30 mg/kg, po of amorphus MBP compound; assay type: ADME, organism-based; parameters: time infinity, dose 30 mg/kg, route oral; settings: plasma; in short: as §3
Hepatitis C virus [28] = experiment: Antiviral activity against Hepatitis C virus genotype 1a clinical isolate RO-41 expressing NS5B assessed as inhibition of viral replication after 4 days by luciferase reporter gene assay; assay type: functional, organism-based, Hepacivirus hominis; settings: genotype 1a clinical isolate RO-41, 96 h
[29] = Cmax in Beagle dog at 30 mg/kg, po of amorphus MBP compound; assay type: ADME, organism-based, Canis lupus familiaris; parameters: dose 30 mg/kg, route oral; settings: in vivo; in short: as §3
Hepatitis C virus [30] = experiment: Antiviral activity against Hepatitis C virus genotype 1b clinical isolate RO-3 expressing NS5B assessed as inhibition of viral replication after 4 days by luciferase reporter gene assay; assay type: functional, organism-based, Hepacivirus hominis; settings: genotype 1b clinical isolate RO-3, 96 h
[31] = Cmax in Wistar/Han rat at 30 mg/kg, po of amorphus MBP compound; assay type: ADME, organism-based; parameters: dose 30 mg/kg, route oral; settings: in vivo; in short: as §3
Hepatitis C virus [32] = experiment: Antiviral activity against Hepatitis C virus genotype 1a clinical isolate RO-18 expressing NS5B assessed as inhibition of viral replication after 4 days by luciferase reporter gene assay; assay type: functional, organism-based, Hepacivirus hominis; settings: genotype 1a clinical isolate RO-18, 96 h
Hepatitis C virus [33] = experiment: Antiviral activity against Hepatitis C virus genotype 1a clinical isolate RO-34 expressing NS5B assessed as inhibition of viral replication after 4 days by luciferase reporter gene assay; assay type: functional, organism-based, Hepacivirus hominis; settings: genotype 1a clinical isolate RO-34, 96 h
[34] = Half life in Beagle dog at 0.86 mg/kg, iv; assay type: ADME, organism-based, Canis lupus familiaris; parameters: dose 0.86 mg/kg, route intravenous; settings: in vivo; in short: as §2
Hepatitis C virus [35] = experiment: Antiviral activity against Hepatitis C virus genotype 1b clinical isolate RO-2 expressing NS5B assessed as inhibition of viral replication after 4 days by luciferase reporter gene assay; assay type: functional, organism-based, Hepacivirus hominis; settings: genotype 1b clinical isolate RO-2, 96 h
Hepatitis C virus [36] = experiment: Antiviral activity against Hepatitis C virus genotype 1a clinical isolate RO-38 expressing NS5B assessed as inhibition of viral replication after 4 days by luciferase reporter gene assay; assay type: functional, organism-based, Hepacivirus hominis; settings: genotype 1a clinical isolate RO-38, 96 h
Hepatitis C virus [37] = experiment: Antiviral activity against Hepatitis C virus genotype 1b clinical isolate RO-9 expressing NS5B assessed as inhibition of viral replication after 4 days by luciferase reporter gene assay; assay type: functional, organism-based, Hepacivirus hominis; settings: genotype 1b clinical isolate RO-9, 96 h
Hepatitis C virus [38] = experiment: Antiviral activity against Hepatitis C virus genotype 1a clinical isolate RO-35 expressing NS5B assessed as inhibition of viral replication after 4 days by luciferase reporter gene assay; assay type: functional, organism-based, Hepacivirus hominis; settings: genotype 1a clinical isolate RO-35, 96 h
[39] = Clearance in Wistar/Han rat at 2.6 mg/kg, iv; assay type: ADME, organism-based; parameters: dose 2.6 mg/kg, route intravenous; settings: in vivo; in short: as §2

SMILES: COc1c(CC(F)(F)F)cc(-n2ccc(=O)[nH]c2=O)c2ncc(-c3ccc(NS(C)(=O)=O)cc3)cc12
- EC50 (Hepatitis C virus [1]): 839 nM
- CLH (Hepatocyte [2]): 3.7 uL/min/10^6 cells
- CLH (Hepatocyte [3]): 0.8 uL/min/10^6 cells
- EC50 (Hepatitis C virus [4]): 119 nM

SMILES: COc1c(C(C)(C)C)cc(-c2ccc(C)[nH]c2=O)c2ncc(C#CCCNS(C)(=O)=O)cc12
- EC50 (Hepatitis C virus [1]): 341 nM
- IC50 [5]: 5 nM
- solubility thermodynamic [6]: < 1 µg/mL

SMILES: COc1c(C(C)(C)C)cc(-c2ccc(C)[nH]c2=O)c2ncc(-c3ccc(NS(C)(=O)=O)cc3)cc12
- EC50 (Hepatitis C virus [1]): 4.2 nM
- EC50 (Hepatitis C virus [4]): 2 nM

SMILES: COc1c(C(C)(C)C)cc(N2CCCNC2=O)c2ncc(-c3ccc(NS(C)(=O)=O)cc3)cc12
- EC50 (Hepatitis C virus [1]): 64 nM
- EC50 (Hepatitis C virus [4]): 20 nM

SMILES: COc1ccc(-c2cc(C(C)(C)C)c(OC)c3cc(-c4ccc(NS(C)(=O)=O)cc4)cnc23)c(=O)[nH]1
- Vd [7]: 2.2 L/kg
- EC50 (Hepatitis C virus [8]): 0.9 nM
- EC50 (Hepatitis C virus [9]): 0.33 nM
- EC50 (Hepatitis C virus [10]): 0.11 nM
- clearance [11]: 7.5 mL/min/kg
- EC50 (Hepatitis C virus [12]): 3.8 nM
- EC90 (Hepatitis C virus [12]): 19 nM
- EC50 (Hepatitis C virus [13]): 0.34 nM
- bioavailability [14]: 31%
- Vd [15]: 2.8 L/kg
- concentration at 8 h [16]: 620 ng/mL
- bioavailability [17]: 26%
- AUC(0-inf) [18]: 23700 ng·h/mL
- EC50 (Hepatitis C virus [19]): 10 nM
- EC90 (Hepatitis C virus [19]): 63 nM
- EC50 (Hepatitis C virus [20]): 0.3 nM
- half-life [21]: 4.3 h
- solubility thermodynamic [6]: < 1 µg/mL
- EC50 (Hepatitis C virus [22]): 0.11 nM
- EC50 (Hepatitis C virus [23]): 0.22 nM
- EC50 (Hepatitis C virus [24]): 0.32 nM
- EC50 (Hepatitis C virus [25]): 0.6 nM
- concentration at 8 h [26]: 990 ng/mL
- AUC(0-inf) [27]: 13800 ng·h/mL
- EC50 (Hepatitis C virus [28]): 0.6 nM
- Cmax [29]: 1500 ng/mL
- EC50 (Hepatitis C virus [30]): 0.43 nM
- Cmax [31]: 2100 ng/mL
- EC50 (Hepatitis C virus [32]): 0.4 nM
- EC50 (Hepatitis C virus [33]): 0.5 nM
- half-life [34]: 4.3 h
- EC50 (Hepatitis C virus [4]): 1 nM
- EC50 (Hepatitis C virus [35]): 0.19 nM
- EC50 (Hepatitis C virus [36]): 4.3 nM
- EC50 (Hepatitis C virus [37]): 0.34 nM
- EC50 (Hepatitis C virus [38]): 0.3 nM
- clearance [39]: 11.4 mL/min/kg
